Active and inactive are the calls of the source. No cut-off for these calls is given here.
What was measured:
[1] = tested on: 3T3-L1; assay: Anti-adipogenic activity in mouse 3T3L1 pre-adipocytes in differentiation media assessed as reduction in lipid accumulation at 20 uM after 20 mins in presence of beta-catenin/TCF complex inhibitor FH353 by Oil Red O staining based microscopic method; assay type: functional, cell-based
How it was run: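 3T3-L1 adipocytes given 20 µM compound with or without 10 µM FH353 in differentiation media, then Oil red O stained. Imaged at 20x and 40x, representative of three independent experiments.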

[2] = tested on: Syrian golden hamster; assay: Anti-dyslipidemic activity in high fat diet-induced dyslipidemia Syrian Golden hamster model assessed as reduction in serum NEFA levels at 100 mg/kg, po administered for 1 week followed by overnight fasting post last dose; assay type: functional, organism-based; conditions: Mesocricetus auratus
How it was run: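 Male Syrian golden hamsters (8–10 wk, 100–120 g), 4 per group, given 45% kcal HFD for 4 days, then 100 mg/kg p.o. in 0.5% NaCMC daily for one week alongside HFD. Blood taken from retro-orbital plexus after overnight fast. TG, HDL, LDL, ALT, AST measured on a clinical bio-analyzer and NEFA by kit. Mean ± SEM, one-way ANOVA with Bonferroni.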

[3] = organism: Mus musculus; assay: Activation of Wnt3a/beta-catenin in mouse 3T3L1 cells assessed as down-regulation of CDK6 expression at 20 uM after 16 to 24 hrs by Western blot analysis; assay type: cell-based
How it was run: (§1)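 3T3-L1 cells given MDI differentiation media (0.5 mM IBMX, 5 µg/ml insulin, 250 nM dexamethasone) with or without 20 µM compound. Proteins isolated at 16 and 24 h and probed by Western blot for CDK2, CDK4, CDK6, cyclin D1 and D3. Densitometry normalized to actin, n=3, mean ± SD, Student t test.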

[4] = tested on: 3T3-L1; assay: Anti-adipogenic activity in mouse 3T3L1 pre-adipocytes in differentiation media assessed as reduction in lipid accumulation at 20 uM after 20 mins in presence of beta-catenin/TCF complex inhibitor FH353 by Oil Red O absorbance method; assay type: functional, cell-based
How it was run: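 3T3-L1 cells differentiated with 20 µM compound with or without FH353 (10 µM) in differentiation media. Oil red O extracted and absorbance read at 492 nm, n=3, mean ± SD, Student t test.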

[5] = tested on: 3T3-L1; assay: Cell cycle arrest in mouse 3T3L1 cells assessed as reduction in accumulation at S phase at 10 to 20 uM after 24 hrs by propidium iodide-staining based flow cytometry; assay type: functional
How it was run: (§2)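 Confluent 3T3-L1 preadipocytes given differentiation medium (0.5 mM IBMX, 5 µg/ml insulin, 250 nM dexamethasone) with 10 or 20 µM for 16 and 24 hr. Cells trypsinized, fixed in ice-cold 70% ethanol for 2 hr, stained with propidium iodide (40 µg/ml in RNase A buffer, 30 min, room temperature). Flow cytometry gave the fractions in G1, S and G2/M; three independent experiments.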

[6] = organism: Mus musculus; assay: Activation of Wnt3a/beta-catenin in mouse 3T3L1 cells assessed as induction of TCF1 expression at 20 uM after 16 to 24 hrs by Western blot analysis; assay type: cell-based
[7] = organism: Mus musculus; assay: Activation of Wnt3a/beta-catenin in mouse 3T3L1 cells assessed as down-regulation of CDK2 expression at 20 uM after 16 to 24 hrs by Western blot analysis; assay type: cell-based; how it was run: as §1
[8] = tested on: 3T3-L1; assay: Anti-adipogenic activity in mouse 3T3L1 cells assessed as reduction in lipid accumulation at 20 uM measured up to 7 days by Oil Red O staining based leica microscopy; assay type: functional, cell-based
How it was run: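 3T3-L1 or C3H10T1/2 cells given 20 µM compound in differentiation media for varied time periods, then stained with Oil red O. Imaged by microscopy at 10x, representative of three independent experiments.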

[9] = organism: Mus musculus; assay: Activation of Wnt3a/beta-catenin in differentiated mouse 3T3L1 cells assessed as upregulation of phosphorylated beta-catenin expression at 20 uM after 16 to 24 hrs in presence of beta-catenin/TCF complex inhibitor FH353 by Western blot analysis
How it was run: (§3)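 Confluent 3T3-L1 cells given differentiation media (IBMX/insulin/dexamethasone) with 20 µM compound, with or without the β-catenin/TCF inhibitor FH353 (10 µM). Proteins isolated at 16 and 24 h and Western blotted after SDS-PAGE and nitrocellulose transfer. Blocking in 5% milk/TBS-T, primary antibody overnight at 4 °C, chemiluminescent detection, β-actin control, three independent experiments.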

[10] = tested on: 3T3-L1; assay: Cell cycle arrest in mouse 3T3L1 cells assessed as accumulation at G1/S phase at 20 uM after 24 hrs in presence of beta-catenin/TCF complex inhibitor FH353 by propidium iodide-staining based flow cytometry; assay type: functional
How it was run: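 3T3-L1 cells exposed to 20 µM with or without FH353 (10 µM) in differentiation medium for 16 and 24 hr. Cells fixed in ice-cold 70% ethanol, stained with PI (40 µg/ml, RNase A buffer, 30 min, room temperature) and analysed by flow cytometry; representative of three experiments.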

[11] = organism: Mus musculus; assay: Activation of Wnt3a/beta-catenin in mouse 3T3L1 cells assessed as down-regulation of C/EBPalpha expression at 20 uM after 2 to 6 days in presence of FH353 by Western blot analysis; assay type: cell-based
[12] = tested on: Syrian golden hamster; assay: Induction of reverse cholestrol transport in high fat diet-induced dyslipidemia Syrian Golden hamster model assessed as increase in ABCA1 mRNA expression in eWAT at 100 mg/kg, po administered for 1 week by qRT-PCR analysis; assay type: functional, organism-based; conditions: Mesocricetus auratus
[13] = tested on: 3T3-L1; assay: Cell cycle arrest in mouse 3T3L1 cells assessed as reduction in accumulation at S phase at 10 to 20 uM after 16 hrs by propidium iodide-staining based flow cytometry; assay type: functional; how it was run: as §2
[14] = organism: Mus musculus; assay: Activation of Wnt3a/beta-catenin in mouse 3T3L1 cells assessed as increase in CREB mRNA expression at 20 uM by qRT-PCR analysis; assay type: cell-based
How it was run: (§4)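 3T3-L1 cells differentiated with IBMX/dexamethasone/insulin media with or without 20 µM compound over the differentiation period. RNA extracted with TRIZOL, 500 ng reverse-transcribed to cDNA, then quantitative real-time PCR. Three independent experiments run in triplicate, mean ± SD, one-way ANOVA with Bonferroni posttest.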

[15] = tested on: C3H 10T1/2; assay: Anti-adipogenic activity in mouse differentiated C3H10T1/2 cells assessed as reduction in lipid accumulation at 5 to 20 uM after 20 mins by Oil Red O staining based microscopic method; assay type: functional, cell-based
How it was run: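 C3H10T1/2 or hMSC adipocytes differentiated alongside 5, 10 or 20 µM compound in differentiation media, stained with Oil red O. Images taken by bright-field microscopy at 10x and 20x, representative of three independent experiments.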

[16] = organism: Mus musculus; assay: Activation of Wnt3a/beta-catenin in differentiated mouse 3T3L1 cells assessed as down-regulation of PPARgamma mRNA expression at 20 uM by qRT-PCR analysis; how it was run: as §4
[17] = tested on: 3T3-L1; assay: Upregulation of wnt3a mRNA expression in mouse 3T3L1 cells at 20 uM by qRT-PCR analysis; assay type: functional, cell-based
How it was run: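 3T3-L1 cells induced with MDI differentiation medium with or without 20 µM. RNA isolated with TRIzol and 500 ng reverse-transcribed to cDNA for real-time PCR. n=3 with triplicates, mean ± SD; one-way ANOVA with Bonferroni post-test.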

[18] = organism: Mus musculus; assay: Activation of Wnt3a/beta-catenin in mouse 3T3L1 cells assessed as down-regulation of cyclinD3 expression at 20 uM after 16 to 24 hrs in presence of FH353 by Western blot analysis; assay type: cell-based; how it was run: as §3

Activity [9]: inactive | Activity [16]: Active
SMILES: Cc1ccc(S(=O)(=O)N(Cc2cn(Cc3cccc(F)c3F)nn2)Cc2cn(S(=O)(=O)c3ccc(C)cc3)c3ccccc23)cc1
Activity [1]: inactive | Activity [2]: Active | Activity [3]: Active | Activity [4]: inactive | Activity [5]: inactive | Activity [6]: Active | Activity [7]: Active | Activity [8]: Active | Activity [10]: inactive | Activity [11]: inactive | Activity [12]: Active | Activity [13]: Active | Activity [14]: Active | Activity [15]: Active | Activity [17]: Active | Activity [18]: inactive

From ChEMBL document CHEMBL4138193, “Novel indole and triazole based hybrid molecules exhibit potent anti-adipogenic and antidyslipidemic activity by activating Wnt3a/β-catenin pathway” (Eur J Med Chem, 2018)
